Reference: ChEMBL document CHEMBL4513216, “Probing the Open Global Health Chemical Diversity Library for Multistage-Active Starting Points for Next-Generation Antimalarials” (ACS Infect Dis, 2020)

Assay: Toxicity liver stage against HepG2, at 10uM
Type: cell-based
Design: test concentration 10 uM, cell line HepG2-A16-CD81EGFP
Conditions: human, HepG2-A16-CD81EGFP cells; read-out: INHIBITION
How it was run: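 Uninfected HepG2-A16-CD81EGFP cells, 3 × 10^3 per well, 1536-well, plated on prespotted compound at 10 μM final, parasite-free screening media added to match infected plates; puromycin 10 μM positive, DMSO 0.5% negative; run in parallel with 48 h PbLuc assay at 37 °C, 5% CO2; viability by CellTiter-Glo luminescence, normalized to controls.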

Structure (SMILES)	cytotoxicity at 10 µM
Cc1cc2c(N)nc(=O)n(CC(=O)Nc3cccc(Cl)c3)c2s1	-3.14%
O=C(Nc1nccs1)c1csc(NC2CCCC2)n1	42%
CC1=Nc2c(c(=O)[nH]n2C(C)C)C(c2ccc3ncccc3c2)S1 (stereo unspecified)	4.66%
CNC(=O)CS(=O)(=O)C1CCN(S(=O)(=O)c2cccc(Cl)c2C)CC1	4.73%
CN(C)C(=O)N1CCN(C(=O)c2cccc(Cl)c2)CC2(CNC(=O)C2)C1 (stereo unspecified)	7.61%
O=C1NC(c2ccccc2)=N[C@@]12CC[C@@H]1CN(S(=O)(=O)C3CC3)C[C@@H]12	9.91%
O=C(Nc1cccc(Cl)c1)c1nn(C2CCS(=O)(=O)C2)c2c1CCCC2 (stereo unspecified)	-12.9%
CN(C)c1nc2n(c(=O)n1)CCN2C(=O)Nc1cccc(Cl)c1	8.19%
Cc1cccc(NC(C)C(=O)Nc2nccs2)c1 (stereo unspecified)	-0.524%
CCn1nc(C)c(C(=O)NCc2csc(C3CC3)n2)c1C	20.5%
Cn1nccc1CN1CCOC(c2cccc(Nc3ccccn3)n2)C1 (stereo unspecified)	23.9%
Cc1cc(-c2cnc(N3CCC(C(N)=O)CC3)nc2C(C)C)on1	72.2%
Nc1nccnc1CC1CCCN(Cc2ccnc3ccccc23)C1 (stereo unspecified)	24.7%
Cc1csc(C(=O)N2CCC(O)(CN3CCc4ccccc4C3)C2)c1 (stereo unspecified)	-1.22%
COc1cccc(-c2noc(C3CCN(Cc4ccncc4)C3)n2)c1 (stereo unspecified)	25.9%
CN1CCCC1c1cccc(Cc2ccccc2F)n1 (stereo unspecified)	7.31%
O=C(CCC1CCCC1)NCc1nnc2ccccn12	2.52%
FC(F)Oc1ccc(CNCc2cc(Br)c3c(c2)OCO3)cc1	35.1%
CN1CCCN(c2ccc(F)cc2CNC(=O)c2ccsc2)CC1	-12.3%
Cc1ncc(CN2CCC(c3ccnn3C)CC2)n1-c1ccccc1	19.1%
CC(C)(C)CC1CCCN1Cc1nc(-c2ccco2)no1 (stereo unspecified)	4.11%
COC(=O)C(CNC(=O)Nc1nncs1)Cc1cccc(C)c1 (stereo unspecified)	6.53%
CCCOc1ccccc1C(N)CC(C)C (stereo unspecified)	-0.595%

Structure (SMILES)	cytotoxicity at 10 µM
NC(=O)CCC1CCCN(c2ccnc3cc(F)ccc23)C1 (stereo unspecified)	14.6%
Cc1cc(C2CCCN(Cc3nc(Cc4ccccc4)no3)C2)n[nH]1 (stereo unspecified)	3.82%
COc1cccc(NC(=O)N2CCC(O)(C(F)(F)F)C2)c1 (stereo unspecified)	3.2%
CC(CCc1ccccc1F)C(=O)NS(=O)(=O)N(C)C(C)C (stereo unspecified)	10.6%
COCCCC(=O)Nc1cc(Cl)c(Cl)cn1	87%
CCc1nsc(N2CCN(CC(=O)NCc3cccnc3)CC2)n1	-4.52%
COc1cccc(C(=O)NCc2ccccc2S(=O)(=O)N(C)CCO)c1	-4.73%
CCc1ccc(C2COCCN2C(=O)Nc2ccc(C(N)=O)c(Cl)c2)o1 (stereo unspecified)	2.42%
COc1ccc(CNC(=O)C2=NN(c3ccc(C)cc3)C(=O)CN2)cc1	17.5%
Cc1cc(C)n(CC2CCCCN2CC(=O)Nc2nccs2)n1 (stereo unspecified)	10.1%
CCn1ccnc1CN1CCN(c2nc(C)cc(OC)n2)CC1	-5.48%
Cc1nc(C(C)(C)NC(=O)Nc2ccc(C#N)cc2)no1	13%
COCCN(Cc1ccc(F)cc1Cl)C(=O)c1cnn(C)c1C	12.8%
Cc1cnn(CC2CCCN2Cc2coc(-c3cccc(F)c3)n2)c1 (stereo unspecified)	1.2%
CC(C)c1nc(CNC2CCCN(c3cccnn3)C2)no1 (stereo unspecified)	7.68%
CC(=O)Nc1cccc(OCCNC(=O)N(C)Cc2ccccc2)c1	-13.2%
O=C(CN1CCCC1Cn1cncn1)Nc1ccc(Cl)cn1 (stereo unspecified)	-5.89%
COc1ccccc1NC(=O)N(CCO)Cc1ccsc1	-1.05%
CN(Cc1ccc(N(C)C)cc1)C(=O)CSc1ccc(Br)cc1	45.6%
NC(CC1CCCC1)c1ccc(Oc2ccccc2)cc1 (stereo unspecified)	3.72%
Cc1nn(CCC#N)c(C)c1CCC(=O)N(C)Cc1ccc(F)cc1F	-1.31%
Cc1n[nH]cc1CNC1CCN(c2cccc(C(F)(F)F)c2)CC1	-64.8%
Cc1cnn(CC(=O)NCC2(O)CCCc3ccccc32)c1 (stereo unspecified)	-38%

Structure (SMILES)	cytotoxicity at 10 µM
CC(c1ccccc1)N(C)C(=O)CN1CCCc2cc(F)cc(F)c21 (stereo unspecified)	27.3%
Clc1cnccc1NCc1cccc(COC2CCOCC2)c1	53.9%
CC(C)n1cnnc1C1CCCN(S(=O)(=O)CC2CCCC2)C1 (stereo unspecified)	-11.7%
CCCC(=O)N1CCCN(C(=O)c2oc(C)nc2C)CC1	-3.92%
CC(C)c1nc(COc2cccc3c2NC(=O)CO3)cs1	35.8%
CNC(=O)c1[nH]nc2ccc(I)cc12	-61.9%
CCc1nnsc1C(=O)NC1CCN(CCOc2ccc(Br)cc2)CC1	-9.56%
CN(C)c1ncc(CNC(=O)Nc2ccc(C(F)(F)F)cc2)n1C	-49.9%
COc1ccc(NC(C)=O)c(N2CCN(C(C)=O)CC2)n1	-8.83%
Cc1ncnc2c1CCN(C(=O)N(C)C)CC2	-79.1%
Cc1cccc(CN2CCC3(CC(C(=O)NCC(C)C)=NO3)C2)c1 (stereo unspecified)	4.66%
c1ccc(CCN2C[C@@H]3OCCN(c4ncccn4)[C@@H]3C2)cc1	-74.1%
O=C(CCO)N1CC[C@@H]2CN(C(=O)c3ccco3)CCO[C@@H]2C1	-72.6%
COCCC(=O)N1CCc2nc(N3CCOCC3)nc(NC(C)C)c2C1	-108%
COc1cc(N2C[C@H]3CCC[C@@H](CN4CCCC4)[C@H]3C2)ncn1	-79%
Cn1cc(CNCC2(N3CCCCC3)Cc3ccccc3C2)cn1	-3.07%
CCC(CO)N(Cc1ccccn1)Cc1c[nH]nc1-c1ccc(F)cc1 (stereo unspecified)	-1.83%
CCCn1ncc(-c2ccnc(NC3CCCc4ccccc43)n2)c1C (stereo unspecified)	20.6%
COc1cccc(OC2CN(C(=O)c3cc(CC(C)C)nn3C)C2)c1	53.2%
Cc1nc[nH]c1CN1CCCC12CCN(c1nc3ccccc3s1)CC2	-0.369%
CCCNCc1ccc(-c2ccnc3[nH]ccc23)cc1	66%
COc1ccc(C(=O)NC2CC2)c(OC2CCN(C(C)CO)CC2)c1 (stereo unspecified)	-7.71%
CCn1cc(-c2cc(-c3cc(CN(C)C)cs3)nc(N)c2C#N)c(C)n1	0.184%

Structure (SMILES)	cytotoxicity at 10 µM
CCC(C)CN1CCC(n2cc(C3CCCCC3)nn2)CC1 (stereo unspecified)	-2.9%
Cc1nc(CCN)cc(N2CCC(O)(c3ccc(Cl)cc3)CC2)n1	-2.24%
CCCN1CCC(Nc2cc(-c3ccccc3)ccc2OC)CC1	0.906%
c1ccc2sc(N3CCN(c4ncnc5c4CCC5)CC3)nc2c1	56.7%
CNC(=O)CCC(=O)N1CCOC(c2ccc3cc(OC)ccc3c2)C1 (stereo unspecified)	3.85%
Cc1ccccc1CN(Cc1ccc(S(C)(=O)=O)cc1)CC(C)C	16.6%
FC(F)(F)c1cccc(OC2CCN(Cc3ncc[nH]3)CC2)c1	-2.45%
Cc1csc2c(N3CCC(Cn4cc(C(C)(C)O)nn4)CC3)ncnc12	29.9%
Nc1nc2c(c(NCc3nccs3)n1)CCN(CC1CCCC1)CC2	4.36%
Nc1cc(N2CCCC(COc3ccc(F)cc3)C2)nc(N)n1 (stereo unspecified)	-7.58%
COc1ccc(F)c(CN2CCCC3(CCN(C4CCOCC4)C3)C2)c1 (stereo unspecified)	-1.48%
Cc1nc(N(C)C2CCCCC2)ncc1C(C)NC(=O)c1cccnc1 (stereo unspecified)	-105%
Cn1cnnc1CN1CCC2(CCC(=O)N(Cc3ccccc3)C2)CC1	7.8%
CC(=O)N1CCc2nc(N(C)C)nc(NCCc3ccccc3)c2CC1	-2.38%
O=C1NCCCC12CCN(c1nc3c(c(C(F)(F)F)n1)CCCC3)C2 (stereo unspecified)	-7.11%
CCC(C)N(Cc1cc(C)n[nH]1)Cc1ccccc1Cl (stereo unspecified)	6.65%
O=C1N(Cc2ccc(F)c(F)c2)CCCC12CCN(C1CCSCC1)C2 (stereo unspecified)	-19.1%
CC(C)c1cc(CN2CCC(N)CC2)no1	-8.24%
CCc1nc(C)cn1C(=O)Nc1ccc(F)cc1	11.1%
CCOCc1ccc(CNc2cncc(-n3cccn3)n2)cc1	20.8%
c1cnc(-c2nc(CN3CCN(CC4CC4)CC3)cs2)nc1	-10.1%
COc1cc(CNCc2c(C)nn(CC(C)C)c2N(C)C)ccn1	-9.3%
Cc1ccc(S(=O)(=O)Nc2ccc(=O)n(C)c2)c(Br)c1	0.802%

Structure (SMILES)	cytotoxicity at 10 µM
COc1cc(C(=O)Nc2nc(C)no2)ccc1OC(F)F	-4.29%
COc1ccc(C)cc1CN1CCCC1c1noc(C2CC2)n1 (stereo unspecified)	16.3%
c1ccc2sc(CN3CCCC3c3noc(C4CC4)n3)nc2c1 (stereo unspecified)	-9.88%
c1ccc2c(N3CCCC3Cn3cccn3)ncnc2c1 (stereo unspecified)	7.94%
c1cnn(CC2CCCN2c2ncnc3sccc23)c1 (stereo unspecified)	38.1%
N#Cc1ccc(NCCNc2ccc(C(F)(F)F)cn2)nc1	73%
Cn1ncc(NCc2cccc(COC(C)(C)C)c2)c(Cl)c1=O	42.2%
Cc1nc(C)n(CC2CCCN(c3ncnc4c3CCC4)C2)n1 (stereo unspecified)	30.5%
Cn1ccnc1CN(Cc1ccccn1)Cc1ccccc1Cl	11.5%
O=C([C@H]1C[C@H]2OCC[C@H]2N(CC2CCOCC2)C1)N1CCCC1	-0.972%
COc1c(CNC2CCOc3c(Cl)cccc32)c(C)nn1C (stereo unspecified)	28.9%
Fc1cccc(N2CCCC3(C2)CN(c2ncccn2)CCO3)c1 (stereo unspecified)	17.4%
CS(=O)(=O)N1Cc2ccnn2CC(C(=O)NCc2cccnc2)C1 (stereo unspecified)	-88.9%
CCc1cnc(N2CCc3cc(C(=O)NC)c(N(C)C)nc3CC2)nc1	-125%
CN(C)c1nccc(N2CCO[C@H]3CN(Cc4nccn4C)C[C@H]32)n1	-123%
Cc1ccc(C(=O)N2CC[C@@H]3[C@H]2CCC(=O)N3CCN(C)C)cn1	-0.726%
Cc1ccc(C(=O)N2CCC3(CCN3c3ncccn3)C2)cn1 (stereo unspecified)	-135%
CC(=O)c1cc(CN2C[C@@H]3CC[C@H]2CN(S(=O)(=O)N(C)C)C3)cs1	-8.19%
CCC1=NN2C(=N)C(=Cc3cccn3-c3ccc(Cl)cc3)C(=O)N=C2S1	7.92%
